This is a sample that favours compounds with a hit; in the whole collection about 2.3% have one here.
pPAFAH FP inh: pPAFAH enzyme inhibitors, primary screen, biochemical, fluorescence polarization, human | Platelet-activating factor acetylhydrolase (Homo sapiens), Q13093 | inhibition, % at 3.39 µM | recombinant pPAFAH, FP-rhodamine probe fluorescence polarization | 330,000 tested, 1.5% active;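 active means inhibition above the mean inhibition across the screen plus 3 SD, cut at about 25% in these data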;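 further: inhibitors block binding of the rhodamine activity-based probe so polarization drops; 0% = enzyme with DMSO and 100% = wells lacking pPAFAH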
HTRA1 inhibitor: HTRA1 serine protease inhibitors, primary screen, biochemical, fluorescence polarization, HTS; 340,000 tested, 0.5% active; AID 504803, 2011; inhibition, % at 5.96 µM; recombinant HTRA1, FP-rhodamine activity-based probe; in the data active means inhibition above about 36%;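 further: 0% = enzyme with DMSO and 100% = wells lacking enzyme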
Target sequence (Q92743 whole entry, looked up): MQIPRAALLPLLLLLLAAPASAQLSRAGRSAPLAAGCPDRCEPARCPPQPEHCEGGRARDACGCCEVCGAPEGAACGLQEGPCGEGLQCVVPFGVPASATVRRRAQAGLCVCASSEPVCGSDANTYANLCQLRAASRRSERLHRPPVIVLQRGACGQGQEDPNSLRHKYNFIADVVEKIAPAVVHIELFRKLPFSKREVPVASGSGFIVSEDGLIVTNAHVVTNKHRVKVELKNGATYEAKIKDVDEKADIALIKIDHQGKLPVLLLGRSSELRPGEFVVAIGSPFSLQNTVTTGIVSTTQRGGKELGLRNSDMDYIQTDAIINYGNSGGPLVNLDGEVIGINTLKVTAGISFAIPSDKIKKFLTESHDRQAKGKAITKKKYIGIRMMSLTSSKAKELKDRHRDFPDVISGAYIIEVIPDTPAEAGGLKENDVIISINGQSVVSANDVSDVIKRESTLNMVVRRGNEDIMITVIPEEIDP
ABHD4 inh: ABHD4 inhibitors, primary screen, biochemical, fluorescence polarization, mouse. (Lyso)-N-acylphosphatidylethanolamine lipase (Mus musculus), Q8VD66. purified mABHD4, FP-Rh probe fluorescence polarization. inhibition, % at 8.92 µM. 370,000 tested, 0.54% active;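 active means inhibition exceeding the mean over every tested compound plus 3 SD, cut at about 30% in these data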;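 further: 0% = plate median of compound wells and 100% = S159A mutant with DMSO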
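Assay system: wild-type mouse ABHD4 protein; compound: single nominal dose of 8.92 µM, 0.89% DMSO final; schedule: 45 min + 60 min at 25 °C; measured by: FP readout, ex 525 nm / em 598 nm; evaluation: % inhibition of FP-Rh probe binding versus controls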
TCR-CD3 inh: inhibitors of human TCR-CD3 interaction, primary screen, biochemical, fluorescence, TAMRA-labeled TCR probe; T-cell receptor (TCR); 360,000 tested, 0.37% active; inhibition, % at 9.4 µM; in the data active means inhibition above about 19%;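 further: recombinant mutant TCR 2C K166C tagged with TAMRA read by polarization; 0% = receptor in buffer alone and 100% = receptor with positive control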
SIAE inh: human SIAE inhibitors, primary screen, biochemical, fluorescence polarization, FP-Rh probe, 1536-well HTS; 370,000 tested, 0.69% active; inhibition, % at 9.66 µM; SIAE FP-Rh probe binding; Sialate O-acetylesterase (Homo sapiens), Q9HAT2;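 active means inhibition above a cutoff: mean of compounds within the control limits plus 3 SD of those, cut at about 17% in these data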;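 further: 0% = plate median of compound wells and 100% = probe without SIAE protein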
SIAE inh conf: human SIAE inhibitors, retest, confirmation, biochemical, fluorescence polarization, FP-Rh probe, triplicate | shares compounds with SIAE inh | SIAE FP-Rh activity-based probe | inhibition, % at 9.66 µM | 2,300 tested, 13% active | AID 1117263, 2014;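 active means mean inhibition of the replicates above the hit cutoff set in the primary screen, cut at about 17% in these data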;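 further: 0% = SIAE with DMSO and probe and 100% = probe without SIAE; inhibitors lower polarization as more probe stays unbound to SIAE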
Active calls of the source: *; x = not tested or not shown.

SMILES	pPAFAH FP inh	HTRA1 inhibitor	ABHD4 inh	TCR-CD3 inh	SIAE inh	SIAE inh conf
CCOc1ccc(NC(=O)C/C(C)=N/NC(=O)c2cnccn2)cc1	x	3.6	-5.1	7.1	20.2*	-0.3
O=C(NCCc1ccc(Cl)cc1)C(=O)c1c[nH]c2ccccc12	9.2	-9.5	-13.9	1.2	3.1	x
Cc1cc(C)nc(Nc2nc3ccccc3o2)n1	-1.6	2.9	1.1	6.2	-0.4	x
Cn1c(=O)n(CCCOc2ccc(Cl)cc2)c2ccccc21	24.5	-17.8	-15.1	8.4	8.4	x
O=C(Nc1ccc(Cl)c(Cl)c1)N[C@@H]1CC[C@@H](CCn2cc(C3CCCCC3)nn2)O[C@@H]1CO	x	x	-9.1	-2.4	-32.7	x
CCOC(=O)CC1(C)Oc2ccccc2N1S(=O)(=O)c1ccc(C)cc1 (stereo not drawn)	x	x	-12.6	-4.4	-0.1	x
COC(=O)c1c(C)oc2ccc(OC(=O)N3CCOCC3)cc12	13.7	-4.0	19.9	5.4	1.3	x
Cc1oc2cc(O)ccc2c(=O)c1-c1ccccc1	1.4	-1.2	-2.5	2.9	3.2	x
Cc1cc(C)n2nc(SCc3nnc(-c4ccccc4Br)o3)nc2n1	11.9	2.4	1.2	4.4	21.9*	0.7
O=S(=O)(Nc1nccs1)c1ccc(Cl)cc1	7.5	2.6	3.7	0.4	19.2*	-1.7
COCc1cc(=O)[nH]c2cc(NC(=O)C(C)(C)CCl)c(C)cc12	4.6	1.2	1.2	-2.5	97.2*	0.0
COc1ccc(C(C)(C)C)cc1NC(=O)CCCn1c(=O)oc2ccccc21	2.4	-5.7	-5.6	11.0	75.8*	0.7
COc1cc2cccc(OC)c(=O)c2c(O)c1OC	-7.5	11.1	2.5	-11.7	-0.6	x
COC(=O)[C@H](C(C)C)N(CCc1cn(Cc2ccccc2)nn1)S(=O)(=O)c1ccccc1Br	x	x	-5.9	x	-4.8	x
c1ccc(CSc2nnnn2-c2ccccc2)cc1	10.4	0.0	-7.0	-1.2	8.1	x
Clc1ccc(N2CCCCCC2)nn1	-3.8	0.2	-5.6	-2.0	18.5*	-7.1
COc1ccc(-n2c(C)cc(/C=C3\C(=O)NN(c4ccccc4)C3=O)c2C)cc1	10.7	1.4	-0.7	-1.1	3.8	x
CCN(CC)CCCN(C(=O)c1ccc(F)cc1)c1nc(-c2ccc(OC)cc2)cs1	3.6	-1.8	1.5	-0.3	23.6*	3.9
Cc1ccc(CNC(=O)[C@H]2O[C@@H](n3cnc4c(N)ncnc43)[C@H](O)[C@@H]2O)o1	x	x	-3.7	5.7	17.3*	20.3*
COC(=O)[C@]12CCCCC=C1N(Cc1ccco1)C(=O)[C@H](CC(=O)N1CCOCC1)C2	x	x	4.3	-1.1	13.9	x
Cc1cc(NC(=O)COC(=O)c2ccc(S(=O)(=O)C(F)F)cc2)n(-c2ccccc2)n1	10.6	-3.7	-1.1	0.7	-4.1	x
CCOC(=O)CC(=O)CSc1nc2c(sc(=S)n2-c2ccc(OCC)cc2)c(=O)[nH]1	16.2	-9.8	-0.4	-3.1	20.3*	-1.6
COc1ccc(CCC(=O)N2CCCC(Nc3ccc(C)c(C)c3)C2)cc1OC (stereo not drawn)	3.0	-5.0	0.9	-2.1	17.3*	4.8
O=C(CCc1c[nH]c2ccccc12)Nc1ccc(Nc2ccncc2)cc1	x	x	10.2	-4.4	26.1*	21.2*
Cc1onc(-c2ccccc2Cl)c1C(=O)NCC(=O)O	-0.2	6.7	5.8	-2.7	4.6	x
CC(C)=CCc1c(O)cc2c(c1O)C(=O)CC(c1ccccc1)O2 (stereo not drawn)	3.3	-17.4	-15.5	-0.6	-8.2	x
O=C(NCCc1c[nH]c2ccccc12)OCc1cn(Cc2ccc(C(F)(F)F)cc2)nn1	x	x	-2.0	x	3.8	x
CCn1c2ccccc2c2cc(NC(=O)c3ccccc3[N+](=O)[O-])ccc21	14.6	7.9	-1.8	2.6	21.4*	10.1
Clc1ccc2c(N/N=C/c3ccc(Br)cc3)ccnc2c1	-2.7	-9.1	14.2	-3.8	19.1*	12.9
